Consider 1 molecule from ChEMBL document CHEMBL5357082, “Identification and Optimization of Small Molecule Pyrazolopyrimidine TLR7 Agonists for Applications in Immuno-oncology” (ACS Med Chem Lett, 2024).

Each structure is given as a SMILES string. Calls of active or inactive are those of the source. The rule behind the calls is not given here.

One data set has as its target T1, Toll-like receptor 7 (Mus musculus, UniProt P58681).
T1 sequence (P58681 whole entry): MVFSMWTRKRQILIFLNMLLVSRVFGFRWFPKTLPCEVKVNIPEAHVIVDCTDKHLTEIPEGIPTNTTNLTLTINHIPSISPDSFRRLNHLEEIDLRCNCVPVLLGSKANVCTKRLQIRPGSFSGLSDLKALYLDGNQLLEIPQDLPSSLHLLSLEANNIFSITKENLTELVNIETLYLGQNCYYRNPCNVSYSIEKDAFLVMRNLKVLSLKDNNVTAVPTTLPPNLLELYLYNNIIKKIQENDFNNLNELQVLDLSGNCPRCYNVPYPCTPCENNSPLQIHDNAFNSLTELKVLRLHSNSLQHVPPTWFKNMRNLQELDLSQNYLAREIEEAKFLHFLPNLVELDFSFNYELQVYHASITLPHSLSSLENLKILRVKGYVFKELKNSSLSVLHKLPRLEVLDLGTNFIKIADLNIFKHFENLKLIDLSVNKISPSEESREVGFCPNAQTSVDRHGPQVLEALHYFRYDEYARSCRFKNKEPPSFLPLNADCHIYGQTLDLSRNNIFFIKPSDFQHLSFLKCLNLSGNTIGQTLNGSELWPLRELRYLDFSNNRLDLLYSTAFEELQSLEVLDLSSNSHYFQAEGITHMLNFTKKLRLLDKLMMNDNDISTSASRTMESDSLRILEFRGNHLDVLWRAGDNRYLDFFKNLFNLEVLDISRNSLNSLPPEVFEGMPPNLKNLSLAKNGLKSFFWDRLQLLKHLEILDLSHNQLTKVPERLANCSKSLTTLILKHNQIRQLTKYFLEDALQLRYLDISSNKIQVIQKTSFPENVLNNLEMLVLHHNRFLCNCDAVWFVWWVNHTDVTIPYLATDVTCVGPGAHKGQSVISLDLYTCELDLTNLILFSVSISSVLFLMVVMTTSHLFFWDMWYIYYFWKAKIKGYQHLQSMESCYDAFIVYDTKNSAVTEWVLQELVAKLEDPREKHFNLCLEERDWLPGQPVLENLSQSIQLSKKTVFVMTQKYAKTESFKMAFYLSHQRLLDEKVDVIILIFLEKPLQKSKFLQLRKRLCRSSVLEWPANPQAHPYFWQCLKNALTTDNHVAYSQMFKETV
The experiment in a line: Agonist activity at mouse TLR7.

In a further data set the target is T2, Cytochrome P450 2C8 (Homo sapiens, UniProt P10632).
T2 sequence (P10632 whole entry): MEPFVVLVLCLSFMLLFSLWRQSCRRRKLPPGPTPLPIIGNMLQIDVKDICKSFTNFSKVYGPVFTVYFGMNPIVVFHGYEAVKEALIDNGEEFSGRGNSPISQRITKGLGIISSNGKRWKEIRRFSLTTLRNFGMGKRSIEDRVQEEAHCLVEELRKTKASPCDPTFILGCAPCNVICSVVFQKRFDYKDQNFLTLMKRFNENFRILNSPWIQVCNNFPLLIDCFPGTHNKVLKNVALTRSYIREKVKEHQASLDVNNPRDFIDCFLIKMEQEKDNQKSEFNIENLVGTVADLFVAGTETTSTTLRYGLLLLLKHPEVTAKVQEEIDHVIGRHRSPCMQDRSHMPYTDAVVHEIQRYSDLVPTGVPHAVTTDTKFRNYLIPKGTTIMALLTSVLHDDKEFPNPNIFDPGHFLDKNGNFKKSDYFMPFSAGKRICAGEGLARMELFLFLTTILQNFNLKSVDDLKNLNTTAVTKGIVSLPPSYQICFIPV
Description: Inhibition of CYP2C8 (unknown origin). The data set is classed as ADME.

The next data set has as its system CT26. The experiment in a line: Antitumor activity against syngeneic mouse CT26 cells implanted in ip dosed Balb/cAnNHsd mouse assessed as tumor growth delay administered once a week for 4 weeks in presence of aPD1 antibody and measured twice weekly by digital caliper analysis. Particulars: dose 0.5-2.5 mg/kg. It counts as functional, organism-based. In a few lines:
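Syngeneic CT-26 tumors in mice. The TLR7 agonist was given at 0.5 or 2.5 mg/kg weekly for 4 doses (QWx4). It was combined with anti-PD1 antibody at 10 mg/kg IP, every 4 days for 7 doses (Q4Dx7). Tumor growth was followed, including 27 days after compound dosing stopped.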

The nature of data set [1]: Drug concentration in nontumor bearing Balb/C mouse at 0.5 mg/kg measured after 5 mins. The data set is classed as ADME, organism-based. The settings on record: in vivo, read-out: Drug uptake.
Data set [2] in a line: Clearance in nontumor bearing Balb/C mouse at 0.5 mg/kg. The data set is classed as ADME, organism-based. Particulars: in vivo.
For data set [3], the target named is Voltage-gated inwardly rectifying potassium channel KCNH2 (Homo sapiens, UniProt Q12809). The experiment in a line: Inhibition of hERG. It counts as toxicity.
Chain of Voltage-gated inwardly rectifying potassium channel KCNH2 (Q12809 whole entry): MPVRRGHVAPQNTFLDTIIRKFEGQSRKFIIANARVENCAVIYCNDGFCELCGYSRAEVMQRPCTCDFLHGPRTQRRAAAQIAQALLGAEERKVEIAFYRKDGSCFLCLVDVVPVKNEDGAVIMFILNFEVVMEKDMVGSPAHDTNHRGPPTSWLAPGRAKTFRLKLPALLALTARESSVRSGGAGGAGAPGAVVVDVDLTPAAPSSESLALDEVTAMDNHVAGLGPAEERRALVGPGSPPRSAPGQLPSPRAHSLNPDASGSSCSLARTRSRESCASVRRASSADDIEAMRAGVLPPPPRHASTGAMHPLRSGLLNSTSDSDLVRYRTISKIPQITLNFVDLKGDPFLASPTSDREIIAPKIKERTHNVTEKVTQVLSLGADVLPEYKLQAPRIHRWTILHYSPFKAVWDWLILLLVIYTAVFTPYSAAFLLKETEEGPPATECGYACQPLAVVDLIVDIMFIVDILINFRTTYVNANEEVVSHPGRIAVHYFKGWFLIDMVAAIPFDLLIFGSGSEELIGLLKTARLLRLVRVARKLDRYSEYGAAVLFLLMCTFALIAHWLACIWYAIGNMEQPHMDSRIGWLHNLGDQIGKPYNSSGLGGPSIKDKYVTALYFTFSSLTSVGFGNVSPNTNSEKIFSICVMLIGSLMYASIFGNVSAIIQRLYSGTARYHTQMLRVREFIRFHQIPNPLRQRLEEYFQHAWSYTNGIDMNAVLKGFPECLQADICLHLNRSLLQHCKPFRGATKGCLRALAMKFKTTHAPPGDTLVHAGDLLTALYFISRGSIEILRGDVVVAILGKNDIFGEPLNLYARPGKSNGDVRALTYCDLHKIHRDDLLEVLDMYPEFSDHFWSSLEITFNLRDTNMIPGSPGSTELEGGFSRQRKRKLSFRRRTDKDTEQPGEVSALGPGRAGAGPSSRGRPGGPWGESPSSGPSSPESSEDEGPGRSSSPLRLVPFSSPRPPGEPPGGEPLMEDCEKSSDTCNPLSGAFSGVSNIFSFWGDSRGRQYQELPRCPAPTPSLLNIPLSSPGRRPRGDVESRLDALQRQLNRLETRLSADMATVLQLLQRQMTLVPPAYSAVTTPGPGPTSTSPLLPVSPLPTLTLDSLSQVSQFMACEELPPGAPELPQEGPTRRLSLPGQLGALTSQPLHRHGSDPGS
The next data set has as its system Mus musculus. The experiment in a line: Immunostimulatory activity in nontumor bearing Balb/C mouse assessed as increase in IFNalpha production in serum at 0.5 to 1 mg/kg, iv measured after 2 hrs by ELISA. The data set is classed as functional, organism-based. The settings on record: dose 0.5-1 mg/kg. In short, it runs like this: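 Nontumor-bearing female Balb/C mice received a single 1 mg/kg dose. Serum IFNα was measured 2 h after administration, with N = 9 mice per group.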
(In an ELISA, binding on a coated surface is turned into a signal by an enzyme label.)

For data set [4], the target named is T3, Cytochrome P450 3A4 (Homo sapiens, UniProt P08684). Description: Inhibition of CYP3A4 (unknown origin) using BFC as substrate preincubated with compound followed by substrate addition at 30 mins. The data set is classed as ADME.
T3 sequence (P08684 whole entry): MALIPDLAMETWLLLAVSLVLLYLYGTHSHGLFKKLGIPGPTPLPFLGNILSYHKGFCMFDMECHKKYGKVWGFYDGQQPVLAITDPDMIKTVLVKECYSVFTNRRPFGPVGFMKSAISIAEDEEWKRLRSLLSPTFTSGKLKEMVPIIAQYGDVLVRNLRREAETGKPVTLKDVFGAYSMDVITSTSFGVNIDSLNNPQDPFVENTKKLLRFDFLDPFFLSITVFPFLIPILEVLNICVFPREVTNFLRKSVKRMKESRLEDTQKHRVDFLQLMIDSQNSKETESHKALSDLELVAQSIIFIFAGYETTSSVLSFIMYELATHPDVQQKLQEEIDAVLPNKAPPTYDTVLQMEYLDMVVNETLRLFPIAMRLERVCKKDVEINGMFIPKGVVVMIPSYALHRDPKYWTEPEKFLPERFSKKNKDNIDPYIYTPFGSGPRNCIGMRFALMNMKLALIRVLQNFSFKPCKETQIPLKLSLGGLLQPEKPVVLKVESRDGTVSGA
In another data set the target is Cytochrome P450 2C9 (Homo sapiens, UniProt P11712). Description: Inhibition of CYP2C9 (unknown origin). It counts as ADME.
Chain of Cytochrome P450 2C9 (P11712 whole entry): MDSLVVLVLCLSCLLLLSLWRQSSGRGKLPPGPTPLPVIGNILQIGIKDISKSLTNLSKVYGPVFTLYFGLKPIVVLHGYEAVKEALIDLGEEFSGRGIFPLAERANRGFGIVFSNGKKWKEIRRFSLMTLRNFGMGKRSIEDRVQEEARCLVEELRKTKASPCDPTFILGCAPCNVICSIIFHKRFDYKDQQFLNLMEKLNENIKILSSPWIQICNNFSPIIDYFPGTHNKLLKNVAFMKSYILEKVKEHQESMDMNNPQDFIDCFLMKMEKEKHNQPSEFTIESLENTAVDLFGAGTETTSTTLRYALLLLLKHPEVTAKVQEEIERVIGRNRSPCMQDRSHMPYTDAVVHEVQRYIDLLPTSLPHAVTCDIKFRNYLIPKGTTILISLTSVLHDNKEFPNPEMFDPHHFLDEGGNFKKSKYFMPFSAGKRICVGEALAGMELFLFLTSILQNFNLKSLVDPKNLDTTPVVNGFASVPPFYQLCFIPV
Data set [5] is described as follows: Cytotoxicity against PHA-activated T-cells (unknown origin) assessed as inhibition of IL-2 induced cell proliferation measured after 72 hrs by MTS assay. It counts as toxicity, cell-based. (In general: Tetrazolium assays rely on reduction of a dye to a coloured formazan, in cell work by metabolically active cells.)
Another data set has as its target Cytochrome P450 2D6 (Homo sapiens, UniProt P10635). The experiment in a line: Inhibition of CYP2D6 (unknown origin). The data set is classed as ADME.
For data set [6], the target named is T3, Cytochrome P450 3A4. Description: Inhibition of CYP3A4 (unknown origin) using BFC as substrate preincubated with compound followed by substrate addition at 5 mins. It counts as ADME.

Chain of Cytochrome P450 2D6 (P10635 whole entry): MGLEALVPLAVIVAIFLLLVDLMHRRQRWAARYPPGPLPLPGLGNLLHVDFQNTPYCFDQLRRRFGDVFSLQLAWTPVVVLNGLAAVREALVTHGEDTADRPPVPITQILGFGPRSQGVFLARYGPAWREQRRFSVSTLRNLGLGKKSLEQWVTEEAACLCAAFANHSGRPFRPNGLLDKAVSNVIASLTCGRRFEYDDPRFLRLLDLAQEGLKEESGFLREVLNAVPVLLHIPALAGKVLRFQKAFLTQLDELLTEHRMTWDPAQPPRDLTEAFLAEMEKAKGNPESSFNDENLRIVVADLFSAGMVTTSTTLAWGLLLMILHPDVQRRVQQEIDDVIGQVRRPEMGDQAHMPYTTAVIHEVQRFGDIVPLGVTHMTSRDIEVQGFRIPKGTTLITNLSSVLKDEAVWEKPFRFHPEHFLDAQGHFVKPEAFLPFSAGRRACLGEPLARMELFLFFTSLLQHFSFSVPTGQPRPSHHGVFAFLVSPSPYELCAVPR

For the molecule `CCC[C@@H](CCO)Nc1nc(N)nc2cnn(Cc3ncc(C4CCN(C5CCOCC5)CC4)cc3OC)c12`, a half-maximal effect at Toll-like receptor 7 (EC50) was put at 0.027 µM. Also, the IC50 (commonly the concentration needed to halve the response being measured) against Cytochrome P450 2C8 is > 20 µM; in data set [3] it was > 50 µM; at Cytochrome P450 3A4 [4], > 20 µM; at Cytochrome P450 2C9 it was > 20 µM; against Cytochrome P450 2D6 it was > 20 µM; at Cytochrome P450 3A4 [6] it was > 20 µM. Further, the result in the data set on CT26 and in the data set on Mus musculus was Active. Further, the concentration at 5 min in [1] was determined as 266 nM. The clearance (commonly the rate of elimination divided by the concentration) in data set [2] was determined as 22 mL/min/kg. Moreover, the IC50 at 72 h in data set [5] is > 25 µM.
